The source made the active and inactive calls. No cut-off for these calls is given here.

The test system of data set [1] is Huh-7. Description: Decrease in SAPK/JNK protein expression in human HuH7 cells transfected with pHBV1.2 at 2.5 to 10 ug/ml after 2 days by immunoblot method.
Data set [2] deals with Hepatitis B virus subtype adw2. In words: Antiviral activity against Hepatitis B virus subtype adw2 infected in human HuH7 cells assessed as reduction in precore/pregenomic RNA level at 2.5 to 10 ug/ml after 2 days by northern blot method. It counts as functional, cell-based. A digest of the protocol: (§1)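 After pHBV1.2 transfection of Huh7 cells for 2 days, cells were treated at 2.5, 5 or 10 μg/mL for 2 more days. Total RNA was Northern-blotted with an HBV whole-genome DNA probe. GAPDH served as loading control and β-gal marked transfection efficiency. Bands from three experiments were quantified by densitometry and normalized to GAPDH.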

For data set [3], the target named is T1, NF-kappa-B inhibitor alpha (Homo sapiens) (UniProt P25963).
T1 sequence (whole entry): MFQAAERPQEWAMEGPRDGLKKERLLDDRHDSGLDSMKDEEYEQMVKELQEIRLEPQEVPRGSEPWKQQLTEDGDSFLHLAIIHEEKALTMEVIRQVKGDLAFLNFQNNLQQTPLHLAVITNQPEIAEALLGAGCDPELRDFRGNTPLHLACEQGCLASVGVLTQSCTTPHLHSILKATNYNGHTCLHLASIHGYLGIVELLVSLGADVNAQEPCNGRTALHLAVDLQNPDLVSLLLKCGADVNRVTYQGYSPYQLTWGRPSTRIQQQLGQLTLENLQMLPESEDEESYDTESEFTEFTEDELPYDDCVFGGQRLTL
In words: Decrease in IKBalpha phosphorylation in human HuH7 cells transfected with pHBV1.2 at 10 ug/ml after 2 days by immunoblot method relative to control. It counts as cell-based. A digest of the protocol: (§2)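 Huh7 cells were transfected with pHBV1.2 for 2 days, then treated at 2.5, 5 or 10 μg/mL for another 2 days. Whole-cell protein was extracted with protease inhibitors. NF-κB p65/p50, phospho-p65, IKKα/β and IκBα/phospho-IκBα were detected by immunoblot. Blots are representative of three experiments.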
On the technique in general: In western blotting, separated proteins are transferred to a membrane and probed.

Data set [4] relates to Huh-7. In words: Decrease in IKKalpha protein expression in human HuH7 cells transfected with pHBV1.2 at 10 ug/ml after 2 days by immunoblot method relative to control. It is filed as functional. A digest of the protocol:
as §2

Data set [5] relates to Huh-7. In words: Decrease in NF-kB p65 protein expression in human HuH7 cells transfected with pHBV1.2 at 2.5 ug/ml after 2 days by immunoblot method relative to control. It counts as functional. Put shortly:
as §2

The nature of data set [6]: Selectivity index, ratio of TC50 for human HepG2.2.15 cells to IC50 for Hepatitis B virus subtype adw2 infected in human HuH7 cells assessed as inhibition of HBsAg secretion.
In data set [7] the test system is Huh-7. In words: Decrease in NF-kB p50 protein expression in human HuH7 cells transfected with pHBV1.2 at 5 ug/ml after 2 days by immunoblot method relative to control. It is filed as functional. A digest of the protocol:
as §2

A short description of data set [8]: Selectivity index, ratio of TC50 for human HepG2.2.15 cells to IC50 for Hepatitis B virus subtype adw2 infected in human HepG2.2.15 cells assessed as inhibition of HBeAg secretion.
In data set [9] the test system is Huh-7. In words: Effect on IKKalpha protein expression in human HuH7 cells transfected with pHBV1.2 at 2.5 ug/ml after 2 days by immunoblot method relative to control. It counts as functional. A digest of the protocol: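 HBV adw2 genome plasmid pHBV1.2 transfected into Huh7 for 2 days, then 2.5, 5 or 10 μg/mL for another 2 days. Whole-cell protein extracted with protease inhibitors, then SDS-PAGE immunoblot for NF-κB and MAPK pathway proteins. Blots are representative of three sets of experiments.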

A short description of data set [10]: Antiviral activity against Hepatitis B virus subtype adw2 infected in human HuH7 cells assessed as inhibition of viral DNA replication at 10 ug/ml after 2 days by RT-PCR method relative to control. The conditions noted are these: Huh-7, 48 h. It counts as functional. A digest of the protocol:
(§3)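 Huh7 cells were cotransfected with pHBV1.2 and, where stated, 0.5 or 2.5 μg pCMV-p65 (or empty vector) for 2 days, then treated at 10 μg/mL for 2 days. In separate wells, HBV-expressing cells received 10 μg/mL with or without anisomycin (10 μM) for 2 days. Secreted viral particles were kit-isolated and HBV DNA was measured by real-time PCR, n = 3.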

Data set [11] addresses Mitogen-activated protein kinase; ERK1/ERK2 (Homo sapiens) (UniProt P27361+P28482). In words: Decrease in ERK1/2 phosphorylation in human HuH7 cells transfected with pHBV1.2 at 2.5 to 10 ug/ml after 2 days by immunoblot method.
Data set [12] is described as follows: Effect on ISRE (unknown origin) promoter activity expressed in human HuH7 cells cotransfected with pHBV1.2 at 10 ug/ml after 24 hrs by luciferase reporter gene assay. It is filed as cell-based. A digest of the protocol: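 Huh7 seeded in 24-well plates for 24 h. They were cotransfected with pHBV1.2 plus a luciferase reporter carrying the AP-2 (pAP2-Luc) or ISRE (pISRE-Luc) element, at 1 μg/well, and pRLSV40, in serum-free DMEM for 24 h. After a PBS wash, cells were placed in DMEM with 2% FBS and treated with 10 μg/mL. Luciferase was read from lysates; mean ± SD, n = 3.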
Background: In a reporter assay the amount or activity of a reporter protein is the signal.

In data set [13] the test system is Hepatitis B virus subtype adw2. Description: Antiviral activity against Hepatitis B virus subtype adw2 infected in human HuH7 cells assessed as reduction in major S/preS RNA level at 2.5 to 10 ug/ml after 2 days by northern blot method. It counts as functional, cell-based. A digest of the protocol: as §1
The test system of data set [14] is Hepatitis B virus subtype adw2. Description: Antiviral activity against Hepatitis B virus subtype adw2 infected in human HuH7 cells assessed as inhibition of viral DNA replication at 10 ug/ml cotreated with MAPK activator anisomycin after 2 days by RT-PCR method. It is filed as functional, cell-based. Put shortly: as §3
Data set [15] relates to Hepatitis B virus subtype adw2. In words: Antiviral activity against Hepatitis B virus subtype adw2 infected in human HuH7 cells cotransfected with pCMV-p65 assessed as inhibition of viral DNA replication at 10 ug/ml after 2 days by RT-PCR method. It is filed as functional, cell-based. Put shortly: as §3
Data set [16] is described as follows: Antiviral activity against Hepatitis B virus subtype adw2 infected in human HuH7 cells assessed as reduction in HBcAg level at 5 ug/ml after 2 days by immunoblot method relative to control. It is filed as functional. A digest of the protocol: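 Huh7 cells were transfected with pHBV1.2 (1.2-fold HBV adw2 genome) for 2 days, then exposed to 2.5, 5 or 10 μg/mL for another 2 days. Whole-cell protein was extracted with protease inhibitors. SHBs, HBcAg and HBx were detected by immunoblot, with α-tubulin for comparison.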

Data set [17] concerns Huh-7. Description: Decrease in IKBalpha protein expression in human HuH7 cells transfected with pHBV1.2 at 5 ug/ml after 2 days by immunoblot method relative to control. It counts as functional. A digest of the protocol:
as §2

The next data set concerns Hepatitis B virus. In words: Decrease in HBV preS promoter activity infected in human HuH7 cells cotransfected with pHBV1.2 at 10 ug/ml after 24 hrs by luciferase reporter gene assay. It counts as cell-based. A digest of the protocol:
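Huh7 cells were seeded for 24 h, then cotransfected with pHBV1.2, pRLSV40 and a pGL4.17-based Core (nt 1636-1851), S (nt 3114-220), PreS (nt 2438-2855) or X (nt 1071-1357) promoter-luciferase construct for 24 h. Cells were then treated at 10 μg/mL for 24 h and lysates were assayed for luciferase. Mean ± SD, n = 3.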

Chain of Mitogen-activated protein kinase; ERK1/ERK2 (Homo sapiens) (P27361 whole entry, looked up): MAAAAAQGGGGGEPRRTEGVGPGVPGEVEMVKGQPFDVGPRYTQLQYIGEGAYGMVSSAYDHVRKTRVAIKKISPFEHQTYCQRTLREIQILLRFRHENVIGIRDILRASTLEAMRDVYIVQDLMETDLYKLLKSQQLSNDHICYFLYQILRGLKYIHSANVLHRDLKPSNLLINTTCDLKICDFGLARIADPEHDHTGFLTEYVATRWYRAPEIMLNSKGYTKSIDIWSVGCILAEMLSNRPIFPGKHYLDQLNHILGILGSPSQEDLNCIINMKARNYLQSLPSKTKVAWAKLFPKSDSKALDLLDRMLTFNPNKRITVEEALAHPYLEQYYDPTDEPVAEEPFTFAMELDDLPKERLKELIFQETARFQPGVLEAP
Chain of Mitogen-activated protein kinase; ERK1/ERK2 (Homo sapiens) (P28482 whole entry, looked up): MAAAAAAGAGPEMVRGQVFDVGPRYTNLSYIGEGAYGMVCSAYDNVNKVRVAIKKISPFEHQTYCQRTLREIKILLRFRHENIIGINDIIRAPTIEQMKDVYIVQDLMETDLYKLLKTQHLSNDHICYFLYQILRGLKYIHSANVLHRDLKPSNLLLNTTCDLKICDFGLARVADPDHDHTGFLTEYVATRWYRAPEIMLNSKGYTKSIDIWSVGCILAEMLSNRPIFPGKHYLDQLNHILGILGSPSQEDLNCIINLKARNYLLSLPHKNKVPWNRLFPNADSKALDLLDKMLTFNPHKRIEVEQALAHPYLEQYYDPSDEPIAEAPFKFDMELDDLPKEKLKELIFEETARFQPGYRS

Take `C=C1C[C@@]23CC[C@H]4[C@@](C)(CCC[C@@]4(C)NC(=O)NCCCC)[C@@H]2CC[C@]1(O)C3`: the result (in the data set on Huh-7 [1]; in data set [2]; in [11]; in data set [13]; in the data set with Hepatitis B virus) was Active. Moreover, the fold change (FC) in data set [3] was 0.25; in the data set with Huh-7 [4] it was 0.46; with Huh-7 [5] it was 0.89; in the data set with Huh-7 [7], 0.97; in the data set on Huh-7 [9], 1.1; in data set [16] it was 0.81. The “fold change (FC)” value in the data set on Huh-7 [17] came to 0.94. Also, the values for the selectivity ratio in data set [6] and in data set [8] were 41.4 and 47.7, respectively. Also, in data set [10], the inhibition at 10 µg/mL came to 38%. Besides, the outcome in data set [12] was inactive. Moreover, the inhibition result in data set [14] and in data set [15] was “inactive” in each case.

As a reminder, the inhibition is the percentage by which the read-out fell short of the control.
